Laboratory results from ChEMBL document CHEMBL1124316, “Synthesis and activity of nonhydrolyzable pseudomonic acid analogues” (J Med Chem, 1989).
In brackets after ≈: the same amount, converted by molar mass.

Legend:
Escherichia coli [1] = assay: In vitro antibacterial activity against Escherichia coli Juhl; assay type: functional
Procedure, shortened: (§1)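 MICs were determined by agar dilution on brain heart infusion agar, with an inoculum of 10⁴ cfu/spot. Strains were either clinical isolates kept frozen in a culture collection or ATCC strains.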

Escherichia coli [2] = assay: In vitro antibacterial activity against Escherichia coli SS; assay type: functional; procedure, shortened: as §1
Isoleucine--tRNA ligase = Isoleucine--tRNA ligase (Escherichia coli K-12, UniProt P00956); assay: Inhibitory activity against Isoleucyl-tRNA synthetase
Procedure, shortened: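 Isoleucyl-tRNA synthetase was isolated from Escherichia coli and purified to homogeneity. IC50 values were measured by the ATP-pyrophosphate exchange assay.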

[3] = system: Staphylococcus epidermidis; assay: In vitro antibacterial activity against Staphylococcus epidermidis 3519; assay type: functional; procedure, shortened: as §1
Staphylococcus aureus = assay: In vitro antibacterial activity against Staphylococcus aureus ATCC […]; assay type: functional; procedure, shortened: as §1
Streptococcus pyogenes = assay: In vitro antibacterial activity against Streptococcus pyogenes EES 61; assay type: functional; procedure, shortened: as §1
Streptococcus agalactiae = assay: In vitro antibacterial activity against Streptococcus agalactiae CMX 508; assay type: functional; procedure, shortened: as §1
[4] = Escherichia coli, read-out: MIC
[5] = Streptococcus pyogenes, read-out: MIC

Sequence of Isoleucine--tRNA ligase (P00956 whole entry): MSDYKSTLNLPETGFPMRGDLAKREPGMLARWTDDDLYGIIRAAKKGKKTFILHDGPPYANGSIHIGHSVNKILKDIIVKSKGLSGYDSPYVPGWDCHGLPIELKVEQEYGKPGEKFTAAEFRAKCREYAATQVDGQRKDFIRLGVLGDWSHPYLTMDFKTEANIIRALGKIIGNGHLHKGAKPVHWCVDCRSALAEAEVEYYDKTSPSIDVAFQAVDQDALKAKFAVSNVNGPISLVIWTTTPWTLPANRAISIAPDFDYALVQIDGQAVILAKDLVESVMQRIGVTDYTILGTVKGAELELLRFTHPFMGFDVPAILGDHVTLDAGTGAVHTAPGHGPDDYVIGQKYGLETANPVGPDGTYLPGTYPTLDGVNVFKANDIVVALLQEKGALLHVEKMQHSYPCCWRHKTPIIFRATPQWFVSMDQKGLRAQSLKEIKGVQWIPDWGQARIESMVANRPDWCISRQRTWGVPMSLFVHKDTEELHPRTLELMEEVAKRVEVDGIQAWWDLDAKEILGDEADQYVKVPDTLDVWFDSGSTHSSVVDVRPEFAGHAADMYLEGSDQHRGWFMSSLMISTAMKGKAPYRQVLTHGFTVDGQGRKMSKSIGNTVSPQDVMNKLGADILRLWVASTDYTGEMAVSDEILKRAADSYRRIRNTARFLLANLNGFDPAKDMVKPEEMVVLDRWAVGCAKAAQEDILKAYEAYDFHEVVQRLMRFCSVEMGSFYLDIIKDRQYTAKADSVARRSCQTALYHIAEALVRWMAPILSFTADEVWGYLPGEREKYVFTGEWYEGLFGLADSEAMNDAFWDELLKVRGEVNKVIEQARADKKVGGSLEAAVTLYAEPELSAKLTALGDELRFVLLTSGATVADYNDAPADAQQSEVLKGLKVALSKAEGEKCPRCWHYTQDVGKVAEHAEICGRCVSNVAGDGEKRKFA

Structure (SMILES)	MIC (Escherichia coli [1]) [mg/L]	MIC (Escherichia coli [2]; [4]) [mg/L]	IC50 (Isoleucine--tRNA ligase) [µM]	MIC [3] [mg/L]	MIC (Staphylococcus aureus) [mg/L]	MIC (Streptococcus pyogenes; [5]) [mg/L]	MIC (Streptococcus agalactiae) [mg/L]	MIC (Escherichia coli [2]) [mg/L]	MIC (Streptococcus pyogenes) [mg/L]
COC(=O)CCCCCCCCOC/C=C(\C)C[C@@H]1OCC(C[C@@H]2O[C@H]2[C@@H](C)[C@H](C)O)[C@@H](O)[C@H]1O (some centres undefined)	> 100	12.5 (≈ 25 µM)	1.7	> 100	> 100	100 (≈ 200 µM)	> 100	–	–
CCCCSC/C=C(\C)C[C@@H]1OCC(C[C@@H]2O[C@H]2[C@@H](C)[C@H](C)O)[C@@H](O)[C@H]1O (some centres undefined)	> 100	50 (≈ 124 µM)	390	> 100	> 100	100 (≈ 248 µM)	> 100	–	–
C[C@H]([C@@H]1O[C@H]1CC1CO[C@@H](Cc2ccoc2)[C@H](O)[C@@H]1O)[C@H](C)O (some centres undefined)	> 100	100 (≈ 306 µM)	> 1230	> 100	> 100	> 100	> 100	–	–
C/C(=C\Sc1ccccc1)C[C@@H]1OC[C@H](C[C@@H]2O[C@H]2[C@@H](C)[C@H](C)O)[C@@H](O)[C@H]1O	> 100	1.56 (≈ 3.82 µM)	11	6.2 (≈ 15.2 µM)	3.1 (≈ 7.59 µM)	3.1 (≈ 7.59 µM)	6.2 (≈ 15.2 µM)	–	–
CCCC[S+]([O-])/C=C(\C)C[C@@H]1OCC(C[C@@H]2O[C@H]2[C@@H](C)[C@H](C)O)[C@@H](O)[C@H]1O (stereo in doubt; 14)	–	–	171	–	–	–	–	100 (≈ 247 µM)	>100
C/C(=C\C(=O)OCCCCCCCCC(=O)[O-])C[C@@H]1OCC(C[C@@H]2O[C@H]2[C@@H](C)[C@H](C)O)[C@@H](O)[C@H]1O.[Na+] (some centres undefined)	> 100	0.2	0.191	0.1	0.1	0.1	0.78	–	–
CCCCS(=O)(=O)/C=C(\C)C[C@@H]1OCC(C[C@@H]2O[C@H]2[C@@H](C)[C@H](C)O)[C@@H](O)[C@H]1O (some centres undefined)	> 100	> 100	181	> 100	> 100	25 (≈ 59.4 µM)	> 100	–	–
COC(=O)CCCCCCCCOC(=O)/C=C(\C)C[C@@H]1OCC(C[C@@H]2O[C@H]2[C@@H](C)[C@H](C)O)[C@@H](O)[C@H]1O (some centres undefined)	50 (≈ 97.2 µM)	0.05 (≈ 0.0972 µM)	1.17	0.39 (≈ 0.758 µM)	0.2 (≈ 0.389 µM)	0.1 (≈ 0.194 µM)	0.78 (≈ 1.52 µM)	–	–
CCCCOC/C=C(\C)C[C@@H]1OCC(C[C@@H]2O[C@H]2[C@@H](C)[C@H](C)O)[C@@H](O)[C@H]1O (some centres undefined)	> 100	12.5 (≈ 32.3 µM)	51.7	100 (≈ 259 µM)	100 (≈ 259 µM)	50 (≈ 129 µM)	> 100	–	–
CCCCS/C=C(\C)C[C@@H]1OCC(C[C@@H]2O[C@H]2[C@@H](C)[C@H](C)O)[C@@H](O)[C@H]1O (some centres undefined)	> 100	0.78 (≈ 2.01 µM)	5.4	0.78 (≈ 2.01 µM)	1.56 (≈ 4.01 µM)	0.78 (≈ 2.01 µM)	3.1 (≈ 7.98 µM)	–	–
COC(=O)CCCCCCCCSC/C=C(\C)C[C@@H]1OCC(C[C@@H]2O[C@H]2[C@@H](C)[C@H](C)O)[C@@H](O)[C@H]1O (some centres undefined)	> 100	25 (≈ 48.4 µM)	18.4	> 100	100 (≈ 194 µM)	50 (≈ 96.8 µM)	> 100	–	–
CSC(CCCCCCCCCC(=O)/C=C(\C)C[C@@H]1OCC(C[C@@H]2O[C@H]2[C@@H](C)[C@H](C)O)[C@@H](O)[C@H]1O)(SC)SC (some centres undefined)	> 100	6.2 (≈ 10.2 µM)	14.8	1.56 (≈ 2.57 µM)	1.56 (≈ 2.57 µM)	1.56 (≈ 2.57 µM)	> 100	–	–
COC(=O)CCCCCCCCCC(=O)/C=C(\C)C[C@@H]1OCC(C[C@@H]2O[C@H]2[C@@H](C)[C@H](C)O)[C@@H](O)[C@H]1O (some centres undefined)	50 (≈ 97.5 µM)	0.05 (≈ 0.0975 µM)	3.32	0.39 (≈ 0.761 µM)	0.39 (≈ 0.761 µM)	0.1 (≈ 0.195 µM)	3.1 (≈ 6.05 µM)	–	–
CCCCS/C=C(/C)C[C@@H]1OCC(C[C@@H]2O[C@H]2[C@@H](C)[C@H](C)O)[C@@H](O)[C@H]1O (some centres undefined)	> 100	100 (≈ 257 µM)	744	> 100	> 100	> 100	> 100	–	–
C/C(=C\C(=O)c1ccccc1)C[C@@H]1OCC(C[C@@H]2O[C@H]2[C@@H](C)[C@H](C)O)[C@@H](O)[C@H]1O (some centres undefined)	100 (≈ 247 µM)	0.2 (≈ 0.494 µM)	0.494	0.39 (≈ 0.964 µM)	0.2 (≈ 0.494 µM)	0.39 (≈ 0.964 µM)	3.1 (≈ 7.66 µM)	–	–
C[C@H]([C@@H]1O[C@H]1CC1CO[C@@H](CC2=CC(=O)OC2)[C@H](O)[C@@H]1O)[C@H](C)O (some centres undefined)	> 100	25 (≈ 73 µM)	794	100 (≈ 292 µM)	100 (≈ 292 µM)	6.2 (≈ 18.1 µM)	100 (≈ 292 µM)	–	–
CCCC[S+]([O-])/C=C(\C)C[C@@H]1OCC(C[C@@H]2O[C@H]2[C@@H](C)[C@H](C)O)[C@@H](O)[C@H]1O (stereo in doubt; 15)	> 100	100 (≈ 247 µM)	> 989	> 100	> 100	100 (≈ 247 µM)	> 100	–	–
COC(=O)CCCCCCCCOC(=O)CC(=O)C[C@@H]1OCC(C[C@@H]2O[C@H]2[C@@H](C)[C@H](C)O)[C@@H](O)[C@H]1O (some centres undefined)	> 100	> 100	> 774	> 100	> 100	> 100	> 100	–	–
C/C(=C/Sc1ccccc1)C[C@@H]1OC[C@H](C[C@@H]2O[C@H]2[C@@H](C)[C@H](C)O)[C@@H](O)[C@H]1O	> 100	12.5 (≈ 30.6 µM)	46.5	50 (≈ 122 µM)	25 (≈ 61.2 µM)	12.5 (≈ 30.6 µM)	50 (≈ 122 µM)	–	–
